According to ChEMBL document CHEMBL1155292, “Synthesis, analgesic and anti-inflammatory activities evaluation of some bi-, tri- and tetracyclic condensed pyrimidines” (Eur J Med Chem, 2009):

Key:
Rattus norvegicus [1] = test: Antiinflammatory activity in albino rat assessed as inhibition of carrageenan-induced paw edema at 0.029 mmol/kg, po after 2 hrs relative to control; type: functional
How it was run: (§1)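 Adult albino rats of either sex, 120–150 g, six per group. Compounds at 0.029 mmol/kg suspended in saline with a few drops of Tween 80 and given by oral stomach tube. After 1 h, 0.1 ml of freshly prepared 1% carrageenan in saline injected subplantar into the right hind paw. Paw thickness measured at 1–4 h; % edema inhibition versus control; mean ± SEM; ANOVA.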

Rattus norvegicus [2] = test: Antiinflammatory activity in albino rat assessed as inhibition of carrageenan-induced paw edema at 0.029 mmol/kg, po after 1 hr relative to control; type: functional; how it was run: as §1
Rattus norvegicus [3] = test: Antiinflammatory activity in albino rat assessed as inhibition of carrageenan-induced paw edema at 0.029 mmol/kg, po after 4 hrs relative to control; type: functional; how it was run: as §1
Rattus norvegicus [4] = test: Antiinflammatory activity in albino rat assessed as inhibition of carrageenan-induced paw edema at 0.029 mmol/kg, po after 4 hrs relative to indomethacin; type: functional
How it was run: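 Rat carrageenan paw edema: oral 0.029 mmol/kg in saline/Tween 80, 1 h before subplantar 0.1 ml 1% carrageenan into the right hind paw; six rats per group. Potency is % inhibition of the test compound divided by % inhibition of indomethacin at 4 h.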

Rattus norvegicus [5] = test: Antiinflammatory activity in albino rat assessed as inhibition of carrageenan-induced paw edema at 0.029 mmol/kg, po after 3 hrs relative to control; type: functional; how it was run: as §1
Rattus norvegicus [6] = test: Gastrointestinal toxicity in albino rat assessed as ulcerogenic index at 0.029 mmol/kg, po after 5 hrs; type: organism-based; details: in vivo
How it was run: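 Adult albino rats of either sex (120–150 g), 6 per group, got the test compounds orally by stomach tube as a suspension in saline with a few drops of tween 80. They were the same rats used in the carrageenan paw-edema test. Stomachs were then opened along the great curvature and examined for lesions or bleeding. Ulceration was recorded as the number of rats with ulcers out of 6.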

Mus musculus [7] = test: Analgesic activity in albino mouse assessed as decrease in acetic acid-induced writhing at 11.55 mg/kg, po administered 1 hr prior to acetic acid challenge relative to control; type: functional
How it was run: (§2)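 Albino mice of either sex, 18–22 g, six per group. Test agents suspended in saline with a few drops of Tween 80 and given by oral stomach tube; controls handled identically without drug. After 1 h, 0.3 ml of 1% acetic acid ip. Writhing contractions counted for 30 min, starting 5 min after injection. % protection versus control mean; mean ± SEM; one-way ANOVA with post hoc test.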

Mus musculus [8] = test: Analgesic activity in albino mouse assessed as decrease in acetic acid-induced writhing at 12.87 mg/kg, po administered 1 hr prior to acetic acid challenge relative to control; type: functional; how it was run: as §2
Mus musculus [9] = test: Analgesic activity in albino mouse assessed as decrease in acetic acid-induced writhing at 11.32 mg/kg, po administered 1 hr prior to acetic acid challenge relative to control; type: functional; how it was run: as §2
Mus musculus [10] = test: Analgesic activity in albino mouse assessed as decrease in acetic acid-induced writhing at 0.8 mg/kg, po administered 1 hr prior to acetic acid challenge; type: functional; how it was run: as §2
Mus musculus [11] = test: Analgesic activity in albino mouse assessed as decrease in acetic acid-induced writhing at 8 mg/kg, po administered 1 hr prior to acetic acid challenge; type: functional; how it was run: as §2
Mus musculus [12] = test: Analgesic activity in albino mouse assessed as decrease in acetic acid-induced writhing at 4 mg/kg, po administered 1 hr prior to acetic acid challenge; type: functional; how it was run: as §2
Mus musculus [13] = test: Analgesic activity in albino mouse assessed as decrease in acetic acid-induced writhing at 11.96 mg/kg, po administered 1 hr prior to acetic acid challenge relative to control; type: functional; how it was run: as §2
Mus musculus [14] = test: Analgesic activity in albino mouse assessed as decrease in acetic acid-induced writhing at 1 mg/kg, po administered 1 hr prior to acetic acid challenge; type: functional; how it was run: as §2
Mus musculus [15] = test: Analgesic activity in albino mouse assessed as decrease in acetic acid-induced writhing at 2 mg/kg, po administered 1 hr prior to acetic acid challenge; type: functional; how it was run: as §2
Mus musculus [16] = test: Analgesic activity in albino mouse assessed as decrease in acetic acid-induced writhing at 0.4 mg/kg, po administered 1 hr prior to acetic acid challenge; type: functional; how it was run: as §2
Mus musculus [17] = test: Analgesic activity in po dosed albino mouse assessed as decrease in acetic acid-induced writhing administered 1 hr prior to acetic acid challenge; type: functional, organism-based; how it was run: as §2
Mus musculus [18] = test: Analgesic activity in albino mouse assessed as decrease in acetic acid-induced writhing at 13.81 mg/kg, po administered 1 hr prior to acetic acid challenge relative to control; type: functional; how it was run: as §2
Rattus norvegicus [19] = test: Antiinflammatory activity in albino rat assessed as inhibition of carrageenan-induced paw edema at 25 mg/kg, po; type: functional
How it was run: (§3)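 Rat carrageenan paw edema with oral dosing at 10, 15, 20 and 25 mg/kg, suspended in saline with Tween 80, 1 h before subplantar 0.1 ml 1% carrageenan into the right hind paw. % edema inhibition versus control at each dose; IC50 (mg/kg) derived from these four doses.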

Rattus norvegicus [20] = test: Antiinflammatory activity in albino rat assessed as inhibition of carrageenan-induced paw edema at 20 mg/kg, po; type: functional; how it was run: as §3
Mus musculus [21] = test: Analgesic activity in albino mouse assessed as decrease in acetic acid-induced writhing at 11.52 mg/kg, po administered 1 hr prior to acetic acid challenge relative to control; type: functional; how it was run: as §2
Rattus norvegicus [22] = test: Antiinflammatory activity in albino rat assessed as inhibition of carrageenan-induced paw edema at 15 mg/kg, po; type: functional; how it was run: as §3
Rattus norvegicus [23] = test: Antiinflammatory activity in albino rat assessed as inhibition of carrageenan-induced paw edema at 10 mg/kg, po; type: functional; how it was run: as §3
Rattus norvegicus [24] = test: Antiinflammatory activity in po dosed albino rat assessed as inhibition of carrageenan-induced paw edema; type: functional, organism-based
How it was run: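 Adult albino rats of either sex, 120–150 g, groups of 6. Compound suspended in saline with a few drops of tween 80, given by oral stomach tube 1 h before subplantar injection of freshly prepared 1% carrageenan (0.1 ml) in saline into right hind paw. Paw thickness read at 1–4 h; % edema inhibition versus carrageenan control; mean ± SEM, one-way ANOVA with post hoc test.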

Mus musculus [25] = test: Analgesic activity in albino mouse assessed as decrease in acetic acid-induced writhing at 13.84 mg/kg, po administered 1 hr prior to acetic acid challenge relative to control; type: functional; how it was run: as §2
Mus musculus [26] = test: Analgesic activity in albino mouse assessed as decrease in acetic acid-induced writhing at 12.04 mg/kg, po administered 1 hr prior to acetic acid challenge relative to control; type: functional; how it was run: as §2

Structure (SMILES)	inhibition in vivo at 29 µmol/kg (Rattus norvegicus [1]) [%]	inhibition in vivo at 29 µmol/kg (Rattus norvegicus [2]) [%]	inhibition in vivo at 29 µmol/kg (Rattus norvegicus [3]) [%]	relative potency at 29 µmol/kg (Rattus norvegicus [4])	inhibition in vivo at 29 µmol/kg (Rattus norvegicus [5]) [%]	UI (Rattus norvegicus [6])	other results
O=C1N(c2ccccc2)c2nc(-c3ccccc3)n3c(=O)[nH]nc3c2C2CCCN12 (centres undefined)	12.4	10.1	15.5	0.56	17.3	Non-toxic	inhibition in vivo at 11.55 mg/kg (Mus musculus [7]): 75.9%
CCOC(=O)NNc1nc(-c2ccccc2)nc2c1C1CCCN1C(=O)N2c1ccccc1 (centres undefined)	17.4	19.1	16.1	0.59	18	–	inhibition in vivo at 12.87 mg/kg (Mus musculus [8]): 91.8%
COc1ccc(C2NC(=O)C3=C(N2)N(c2ccccc2)C(=O)N2CCCC32)cc1 (centres undefined)	6.64	6.72	18.6	0.68	13.7	–	inhibition in vivo at 11.32 mg/kg (Mus musculus [9]): 84.4%
O=C1CN2C(=NN1)C1=C(N=C2c2ccccc2)N(c2ccccc2)C(=O)N2CCCC12 (centres undefined)	7.44	2.23	21.1	0.77	15.8	Non-toxic	inhibition in vivo at 0.8 mg/kg (Mus musculus [10]): 63.3%; inhibition in vivo at 8 mg/kg (Mus musculus [11]): 88.8%; inhibition in vivo at 4 mg/kg (Mus musculus [12]): 86.1%; inhibition in vivo at 11.96 mg/kg (Mus musculus [13]): 91.8%; inhibition in vivo at 1 mg/kg (Mus musculus [14]): 76.6%; inhibition in vivo at 2 mg/kg (Mus musculus [15]): 82.4%; inhibition in vivo at 0.4 mg/kg (Mus musculus [16]): 43.1%; IC50 (Mus musculus [17]): 0.446 mg/kg
O=C(NNc1nc(-c2ccccc2)nc2c1C1CCCN1C(=O)N2c1ccccc1)c1ccccc1 (centres undefined)	28.9	35.9	25.5	0.93	27.4	–	inhibition in vivo at 13.81 mg/kg (Mus musculus [18]): 71.8%
O=C1CN=C2C3=C(N=C(c4ccccc4)N12)N(c1ccccc1)C(=O)N1CCCC31 (centres undefined)	22.3	14.6	29.2	1.06	27.4	Non-toxic	inhibition in vivo at 25 mg/kg (Rattus norvegicus [19]): 68.4%; inhibition in vivo at 20 mg/kg (Rattus norvegicus [20]): 61.3%; inhibition in vivo at 11.52 mg/kg (Mus musculus [21]): 78.5%; inhibition in vivo at 15 mg/kg (Rattus norvegicus [22]): 40%; inhibition in vivo at 10 mg/kg (Rattus norvegicus [23]): 17%; IC50 (Rattus norvegicus [24]): 17.62 mg/kg
O=C(NNc1nc(-c2ccccc2)nc2c1C1CCCN1C(=O)N2c1ccccc1)c1cccnc1 (centres undefined)	11.6	32.6	5.59	0.2	8.63	–	inhibition in vivo at 13.84 mg/kg (Mus musculus [25]): 77.9%
O=C1N(c2ccccc2)c2nc(-c3ccccc3)nc(N3CCCC3)c2C2CCCN12 (centres undefined)	26.5	7.82	15.5	0.56	25.2	Non-toxic	inhibition in vivo at 12.04 mg/kg (Mus musculus [26]): 95%
